Results as given in ChEMBL document CHEMBL4513216, “Probing the Open Global Health Chemical Diversity Library for Multistage-Active Starting Points for Next-Generation Antimalarials” (ACS Infect Dis, 2020).

Assay: Toxicity liver stage against HepG2, at 10uM
Format: cell-based
Parameters: test concentration 10 uM, cell line HepG2-A16-CD81EGFP
Conditions: human, HepG2-A16-CD81EGFP cells; read-out: INHIBITION
Procedure, shortened: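 Uninfected HepG2-A16-CD81EGFP cells, 3 × 10^3 per well, 1536-well, plated on prespotted compound at 10 μM final, parasite-free screening media added to match infected plates; puromycin 10 μM positive, DMSO 0.5% negative; run in parallel with 48 h PbLuc assay at 37 °C, 5% CO2; viability by CellTiter-Glo luminescence, normalized to controls.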

| SMILES | cytotoxicity at 10 µM [%] |
| --- | --- |
| COc1c(-c2ccc(O)cc2)oc2cc(O)cc(O)c2c1=O [ISOKAEMPFERIDE] | 7.8 |
| CN(CC(N)=O)C(=O)c1csc(Br)c1 | 3 |
| CC(C)Sc1ccc(N2CCN(Cc3ccccn3)CC2)nn1 | 2.11 |
| Cc1ccc(N2CCCC(NCC(=O)NC(C3CC3)C3CC3)C2)nn1 (stereo unspecified) | -2.8 |
| COc1cc(C(=O)NCC2CCCO2)nc2c(C)cc(F)cc12 (stereo unspecified) | 1.79 |
| CN1CCN(CCn2cnc3c(F)cccc3c2=O)CC1 | -1.67 |
| Cc1cc(CN2CCN(C(=O)CCc3cccs3)CC2)on1 | -5 |
| COc1ncccc1C(=O)NC1(c2cccc(F)c2)CCOCC1 | 10.9 |
| Cc1nc(C)c(S(=O)(=O)NC(=O)c2ccsc2)s1 | -6.85 |
| O=C(NCc1cc(N2CCOCC2)ncn1)c1cccc(CO)n1 | -7.76 |
| CCC(O)CN1CCN(C(=O)c2sccc2C(C)C)CC1 (stereo unspecified) | 6.89 |
| COc1cccc(Cn2c(=O)n(C)c(=O)c3sccc32)c1 | 3.29 |
| CC(C)Oc1cccc(CNC(=O)NC(C)(C(=O)O)c2ccco2)c1 (stereo unspecified) | -2.77 |
| NS(=O)(=O)CCN(CCc1cccc(F)c1)C1CCCC1 | -6.08 |
| O=C(NCCn1nc2ccccn2c1=O)c1sccc1-c1ccccc1 | -12.7 |
| Cc1cc(N(C)C)nc(NC2CCc3nc(C)nn3C2)n1 (stereo unspecified) | 5.56 |
| O=c1ncn(-c2ccccc2F)c2ncccc12 | -2.26 |
| Cc1ccccc1-c1cc(NC(=O)NC2CC2)n(CCO)n1 | 8.09 |
| NC(=O)c1ccccc1-n1cc(-c2cccc(C(=O)O)c2)cn1 | -5.65 |
| CN1CCc2nc(C3CCCCN3Cc3ccccc3Cl)ncc2C1 (stereo unspecified) | -27.7 |
| CCn1ncc2c1CCCC2NCc1cscn1 (stereo unspecified) | -2.42 |
| COc1cc(CNCCn2cc(C)cn2)c2c(c1)CC(C)O2 (stereo unspecified) | 19.1 |
| Cc1noc(C)c1CN1CC2(CCN(C(=O)c3cscn3)CC2)CC1=O | -8.86 |

| SMILES | cytotoxicity at 10 µM [%] |
| --- | --- |
| CNC(=O)COc1ccc(CNCc2c(C)nn(C)c2N(C)C)cc1 | -5.92 |
| CC(O)CN1CC2(CCC1=O)CCN(Cc1cc(F)ccc1Cl)CC2 (stereo unspecified) | 6.89 |
| COCC1c2nnn(CC3CC3)c2CCN1C(=O)N1CCCC1 (stereo unspecified) | -131 |
| O=C(O)CCn1ccc2c(nnc3c(-c4ccc(F)cc4)cnn32)c1=O | 4.01 |
| Cc1[nH]c(-c2ccccc2)nc1C(=O)N1CCC(O)(CO)CC1 | 1.1 |
| Cc1nn(C)c(C)c1NC(=O)CN1CCc2c(nc(C(C)C)n2C)C1 | -8.02 |
| Cc1nc2n(n1)CC(NCCC(=O)Nc1cc(C)on1)CC2 (stereo unspecified) | -10.5 |
| CC(c1nc(C2CC2)no1)N1CCN(Cc2ccc(C#N)cc2)CC1 (stereo unspecified) | 3.71 |
| Fc1cccc(Cl)c1CNCc1ccccn1 | -2.25 |
| CCC1C=CCN1C(=O)c1cc(COc2ccccc2OC)[nH]n1 (stereo unspecified) | 2.93 |
| N#Cc1ccc(C(=O)N2C[C@H](OCc3cccnc3)[C@H]3COC[C@H]32)cc1 | 5.38 |
| CCOc1ncccc1CNS(=O)(=O)c1ccc2c(c1)CCC2 | 13.3 |
| CCOC1COC2(CCN(Cc3cccnc3OC)CC2)C1 (stereo unspecified) | -2.47 |
| N#Cc1ccc(OCCNc2cccc(C(=O)N3CCOCC3)c2)cc1 | -2.96 |
| O=C(CN1CCCNC1=O)N(Cc1ccccc1)CC(F)F | 5.9 |
| CC(C)(C)SCCNC(=O)[C@@]12CNC[C@@H]1CN(S(C)(=O)=O)C2 | 0.251 |
| O=C(c1cnccn1)N1C[C@@H]2CCN(c3cnccn3)C[C@@H]2C1 | -100 |
| Cc1noc2ncc(C(=O)N(CC3CCOC3)C3CC3)cc12 (stereo unspecified) | -6.64 |
| COc1ccc(C)cc1CNCc1ccc(-n2nc(C)cc2C)nc1 | 0.813 |
| c1ccc(NC[C@@H]2CCC[C@@H]3CN(Cc4csnn4)C[C@@H]32)nc1 | -114 |
| COc1cc(CN2CCCC2c2cccc(F)c2)cc(OC)c1OC (stereo unspecified) | -2.03 |
| CCc1nc2ccccc2n1C(CC)C(=O)N(C)Cc1noc(C)n1 (stereo unspecified) | 2.23 |
| Cc1ccc(CN2Cc3ccnn3CC(C(=O)NCC3CC3)C2)o1 (stereo unspecified) | -15.9 |

| SMILES | cytotoxicity at 10 µM [%] |
| --- | --- |
| FC(F)CNc1cnc(C2CCNCC2)cn1 | 0.83 |
| Cc1ccc(CN(Cc2ccncc2)C2CCN(C)CC2)s1 | 7.39 |
| O=C(NCc1ccccc1)c1nnc2ccc(N3CCOCC3)cc2n1 | 11.2 |
| Cc1ccc(-c2noc(C3CCN3C(=O)c3ccn(C)n3)n2)s1 (stereo unspecified) | 3.56 |
| Cc1nc(CNC(=O)Nc2cc(F)ccc2N2CCN(C)CC2)no1 | -8.8 |
| CC(C)C(Sc1ccccc1)C(=O)N(C)Cc1nnc2n1CCC2 (stereo unspecified) | -12.5 |
| CC(C)CNC(=O)c1cn(C)c(=O)c2ccccc12 | 1.28 |
| O=C(CCc1cc(Cl)no1)N1CCN(CCn2cncn2)CC1 | -1.84 |
| CN(C)c1cc2c(nn1)CCN(C(=O)c1cc3c(s1)CCOC3)C2 | 2.35 |
| Cc1nc(C)n(CCC(=O)N2CCc3ncc(Cl)cc3C2)n1 | 2.67 |
| O=C(Nc1ccc2c(c1)C(=O)NC2=O)c1cccs1 | -4.08 |
| C[C@H]1CN(C(=O)c2cccnc2)C[C@@]12CCN(CCN1CCCC1)C2=O | -4.71 |
| NC(=O)COc1cccc(C(=O)NCc2ccc(Cl)s2)c1 | -0.935 |
| Cc1nc(CN2CCOC(CNc3cccnn3)C2)oc1C (stereo unspecified) | -7.94 |
| O=C(NC1(c2nc(C3CC3)no2)CCCCC1)c1cccnc1O | -8.92 |
| COc1cc(Cl)ccc1C(=O)N1CCCC(n2nc(C)nc2C)C1 (stereo unspecified) | -5.8 |
| O=C(Nc1cccc2c1CCCC2)c1cccnc1N1CCCNCC1 | 6.84 |
| CNC(=O)C(C)CN(C)C(=O)Nc1ccc(Cl)cc1-n1cccc1 (stereo unspecified) | 16.9 |
| COCCN(Cc1noc(-c2ccc(OC)cc2)n1)C1CC1 | 5.69 |
| CCOC(=O)c1cnn(C2CCN(C(=O)CCC(C)C)CC2)c1N | -0.12 |
| O=C(Nc1cnccn1)[C@@H]1CCO[C@@H]2CCN(Cc3ccsc3)C[C@@H]21 | -77.1 |
| CCOCCN1CCN(Cc2cccc(C(=O)N(C)C)c2)CC1CC (stereo unspecified) | -5.83 |
| CC(C)CN(CCc1ccccc1)Cc1nc2c(cnn2C)c(=O)[nH]1 | -6.94 |

| SMILES | cytotoxicity at 10 µM [%] |
| --- | --- |
| COCc1noc(CCC(=O)c2ccc3c(c2)OCCO3)n1 | 0.923 |
| Cc1cc(NC(=O)CNc2ccc(Br)cc2F)on1 | -28.1 |
| COc1ccccc1CN1CCN(CCN2CCOC2=O)CC1 | -11.2 |
| COCCN(C)CC(=O)N1C[C@@H](C)[C@](O)(C(C)C)C1 | 4.9 |
| Cc1ccc(S(=O)(=O)NCCNC(=O)c2ccoc2)cc1F | -5.69 |
| Cc1nc(C(=O)Nc2cc(N3CCNC3=O)ccc2Cl)cs1 | -1.33 |
| C[C@H]1CN(C(=O)c2cccc(F)c2Cl)CCN1S(C)(=O)=O | -13.5 |
| COCCC1(CNC(=O)NCC2CCCN(C)C2)CCCC1 (stereo unspecified) | 0.131 |
| Cc1ncc(C(=O)N2CCC(C(=O)NC3CCCC3)C2)c(C)n1 (stereo unspecified) | 6.3 |
| CCN(C(c1ccc(OC)cc1)c1cccnc1)S(C)(=O)=O (stereo unspecified) | 9.62 |
| CN(C)C(=O)CN1CCCC(Cc2ccc(N3CCCC3)nn2)C1 (stereo unspecified) | 3.77 |
| Cc1ncsc1CN1C[C@@H]2COC[C@]2(C(=O)NCc2ccccn2)C1 | -108 |
| Cc1nc(O)ccc1C(=O)N1CCCC1c1nc(-c2ccccc2)n[nH]1 (stereo unspecified) | 0.636 |
| Nc1cc(-c2cccs2)nn(CC(=O)N2CCc3ccccc32)c1=O | -10 |
| CC(C)CCN(C)Cn1ncc2cn(-c3ccccc3)nc2c1=O | 6.72 |
| CCC(NC(=O)c1cccc2cc[nH]c12)C(=O)N1CCOCC1 (stereo unspecified) | -13 |
| O=C1N(CC2CC2)C(c2cncs2)NC12CCCC2 (stereo unspecified) | -3.84 |
| CCN(CC)C(=O)c1cccc(Cn2nc(C)cc2C)c1 | -5.93 |
| COc1ccc(-c2cnc(CN3CCn4c(C)nnc4C3)o2)cc1 | -13.5 |
| Cc1cnn(CC2CCCCN2C(=O)c2ccnc(N(C)C)c2)c1 (stereo unspecified) | 3.3 |
| O=C(Nc1cn[nH]c1)N(CCCO)C1CCc2ccccc21 (stereo unspecified) | -1.74 |
| O=C(C1CCOC1)N1CCC2(CC1)COC2 (stereo unspecified) | 3.06 |
| CCC(CNC1CCN(C(C)=O)CC1)Oc1cccc(C)c1 (stereo unspecified) | 6.42 |

| SMILES | cytotoxicity at 10 µM [%] |
| --- | --- |
| Cc1cnc(N2C[C@@H]3[C@@H](C(=O)NC(C)C)CCS(=O)(=O)[C@@H]3C2)nc1 | -130 |
| Cc1nc(NC2CCCCC2)cc(C2CCCNC2)n1 (stereo unspecified) | -30.3 |
| CC(=O)N1C[C@@H](F)[C@@H](OCc2nc3ccc(C#N)cc3[nH]2)C1 | -0.302 |
| CC(C)NC(=O)N1CCOC2(CCCN(c3ncccc3F)C2)C1 (stereo unspecified) | -4.45 |
| Cc1nn(C)c(Oc2ccccc2)c1CNC1CCOc2ccccc21 (stereo unspecified) | 4.88 |
| Cc1cc(N2CCCN(c3nc(C)nc(C)c3C)CC2)ccn1 | -13.1 |
| CC1CN(CCOc2cccc(C#N)c2)CCN1Cc1nccn1C (stereo unspecified) | -2.81 |
| Cn1ccc(C(=O)NCc2ccc(Cn3ccnc3)cc2)cc1=O | 3.32 |
| CC(=O)N1CCCN(C(=O)NCc2ccccn2)CC1 | -7.37 |
| CO[C@@H]1CCN(Cc2nccn2C)[C@H]1Cc1cccnc1 | -71.5 |
| CNC(=O)[C@@H]1COC[C@H]2CN(C(=O)c3ccc(OC)cc3)C[C@H]21 | 9.48 |
| CSCc1nc(CNC(=O)C2CCCN(CC(N)=O)C2)cs1 (stereo unspecified) | -7.82 |
| CN1CCC(c2cc(C(F)(F)F)n3ccnc3n2)CC1 | -9.6 |
| Cc1nc(Nc2ccc(Cl)cn2)sc1C(=O)NC(C)C | 14 |
| O=C(CCNc1ccccc1)NC1CCN(C(=O)C2CCCCC2)CC1 | 6.72 |
| Cc1ccc(NC(=O)N2CCN(Cc3ccccn3)CC2)cc1Cl | -7.21 |
| COCC1CCCN(CCCc2cccc(OC)c2)C1 (stereo unspecified) | 2.41 |
| CSc1ccc(C(=O)N2CCOCC2c2c(C)nn(C)c2C)o1 (stereo unspecified) | -2.12 |
| Cc1ccc(CN2CCc3ncc(CNS(C)(=O)=O)n3CC2)o1 | -9.9 |
